A short description of data set [1]: Induction of PGE2 production in Wistar rat neutrophils at 100 uM after 18 hrs by ELISA. The format is cell-based. As to conditions: neutrophil. In short, it runs like this:
(§1)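 Rat peritoneal neutrophils elicited by intraperitoneal oyster glycogen, 1 × 10⁶ cells, incubated 18 h at 37 °C in 5% CO2 in medium alone (basal) or with LPS, with compounds in HBSS added at the same time. Supernatant frozen at −80 °C. TNF-α and PGE2 quantified by ELISA in pg/ml. Compared against HBSS-treated cells. Mean ± s.e.m. of 4 independent assays.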

For data set [2], the system named is Neutrophil. In words: Antiinflammatory activity in Wistar rat neutrophils assessed as inhibition of LPS-stimulated PGE2 production at 100 uM after 18 hrs by ELISA. It is filed as functional, cell-based. In short, it runs like this:
(§2)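 Glycogen-elicited peritoneal neutrophils from male Wistar rats, 1 × 10⁶ cells, 18 h at 37 °C in 5% CO2 with or without E. coli LPS (serotype 026:B6). Compounds given at the same time, dissolved in HBSS; HBSS-treated cells serve as control. Nitrite measured by Griess reaction (absorbance at 550 nm, 10 min). PGE2 measured by ELISA in supernatant stored frozen at −80 °C. Mean ± s.e.m. of 4 independent assays.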
(In general: ELISA stands for enzyme-linked immunosorbent assay.)

For data set [3], the target named is Nitric oxide synthase, inducible (Rattus norvegicus) (UniProt Q06518). In words: Inhibition of iNOS activity in LPS-stimulated Wistar rat neutrophils at 100 uM after 18 hrs by enzymatic assay. In short, it runs like this: (§3)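 Neutrophils treated 18 h with LPS and compound, then homogenized in cold 50 mM Tris-HCl pH 7.4 with 1 mM PMSF and 1 mM L-citrulline. Homogenates incubated 30 min at 37 °C with 1 mM NADPH. Activity expressed as pmol L-citrulline/min/mg protein, with protein by Bradford. Calcium-independent (iNOS) activity defined by omitting CaCl2 and adding 1 mM EGTA; 1 mM L-NAME used as control. Mean ± s.e.m., n = 4.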

Data set [4] can be described thus: Cytotoxicity against Wistar rat neutrophils assessed as cell viability. The format is cell-based, Neutrophil. The note with it: read-out: Activity.
Data set [5] has as its target T1, Nitric oxide synthase 3 (Rattus norvegicus) (UniProt Q62600).
T1 sequence (whole entry): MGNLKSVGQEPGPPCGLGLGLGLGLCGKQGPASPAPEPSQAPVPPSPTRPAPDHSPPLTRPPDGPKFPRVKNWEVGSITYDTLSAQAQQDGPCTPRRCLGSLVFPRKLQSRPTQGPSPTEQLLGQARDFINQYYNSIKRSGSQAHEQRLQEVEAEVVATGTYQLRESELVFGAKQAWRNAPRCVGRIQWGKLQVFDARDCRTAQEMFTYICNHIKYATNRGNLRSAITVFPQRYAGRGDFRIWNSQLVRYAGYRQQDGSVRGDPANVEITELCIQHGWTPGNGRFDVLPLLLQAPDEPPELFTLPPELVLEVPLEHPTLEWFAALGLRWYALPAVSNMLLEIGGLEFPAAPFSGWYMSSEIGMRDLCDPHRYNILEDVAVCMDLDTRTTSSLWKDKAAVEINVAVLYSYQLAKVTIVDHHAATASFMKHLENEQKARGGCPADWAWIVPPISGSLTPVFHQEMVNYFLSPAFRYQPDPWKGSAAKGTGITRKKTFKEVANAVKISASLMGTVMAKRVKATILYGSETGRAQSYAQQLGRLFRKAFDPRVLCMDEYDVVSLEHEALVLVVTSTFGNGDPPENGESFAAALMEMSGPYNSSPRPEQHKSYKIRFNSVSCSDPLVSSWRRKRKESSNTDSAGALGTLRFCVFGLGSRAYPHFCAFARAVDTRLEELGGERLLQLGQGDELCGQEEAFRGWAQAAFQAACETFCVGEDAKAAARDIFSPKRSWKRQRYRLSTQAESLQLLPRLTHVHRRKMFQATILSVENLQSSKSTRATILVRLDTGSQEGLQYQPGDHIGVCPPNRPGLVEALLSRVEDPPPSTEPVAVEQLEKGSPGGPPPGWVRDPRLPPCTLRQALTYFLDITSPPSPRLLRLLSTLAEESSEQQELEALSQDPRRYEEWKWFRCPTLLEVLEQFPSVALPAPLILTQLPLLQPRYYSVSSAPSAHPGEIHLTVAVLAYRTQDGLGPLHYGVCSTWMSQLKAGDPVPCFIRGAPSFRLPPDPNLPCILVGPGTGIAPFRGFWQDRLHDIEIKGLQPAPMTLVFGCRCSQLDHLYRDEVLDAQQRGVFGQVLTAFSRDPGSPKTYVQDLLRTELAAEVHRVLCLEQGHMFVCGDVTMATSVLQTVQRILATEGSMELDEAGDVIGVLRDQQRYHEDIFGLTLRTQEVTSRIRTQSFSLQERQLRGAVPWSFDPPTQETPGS
The data set is described as follows: Inhibition of eNOS in rat PMEC assessed as reduction in nitrite level at 100 uM after 48 hrs by Griess method. In a few lines:
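Primary microvascular endothelial cells from rat cremaster muscle explants, grown in DMEM with 20% fetal calf serum and used at confluence after subculture. Incubated 48 h at 37 °C in 5% CO2 without LPS, with coumarin compounds or L-NAME at 100 µM. Nitrite in supernatant measured by Griess reaction at 550 nm. Mean ± s.e.m. of 4 independent assays.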
Background: Griess reagent forms a coloured azo dye with nitrite.

Data set [6] concerns Neutrophil. In words: Antiinflammatory activity in Wistar rat neutrophils assessed as reduction of LPS-stimulated TNFalpha production at 100 uM after 18 hrs by ELISA. The format is functional, cell-based. In a few lines: as §1
In data set [7] the test system is Neutrophil. The data set is described as follows: Antiinflammatory activity in Wistar rat neutrophils assessed as reduction of TNFalpha production at 100 uM after 18 hrs by ELISA. The format is functional, cell-based. In short, it runs like this: as §1
Data set [8] relates to Neutrophil. The data set is described as follows: Inhibition of LPS-induced iNOS expression in Wistar rat neutrophils assessed as reduction of NO production after 18 hrs by Western blot analysis. It is filed as functional, cell-based. In short, it runs like this:
(§4)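 Glycogen-elicited Wistar rat neutrophils, 1 × 10⁶ cells, incubated 18 h with LPS plus compound or control. Protein: homogenate in 50 mM Tris pH 7.4 with PMSF, 50 µg run on 7% SDS-PAGE, blocked with casein, mouse monoclonal anti-iNOS at 500 ng/mL, HRP chemiluminescence, densitometry normalized to β-actin. mRNA: real-time PCR against GAPDH, quantified by the Liu and Saint method. Mean ± s.e.m. of 4 independent assays.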
Background: In western blotting, separated proteins are transferred to a membrane and probed.

Data set [9] has as its system Neutrophil. In words: Antiinflammatory activity in Wistar rat neutrophils assessed as inhibition of LPS-stimulated TNFalpha production at 1000 uM after 18 hrs by ELISA. The format is functional, cell-based. In short, it runs like this: as §1
For data set [10], the system named is Neutrophil. The data set is described as follows: Inhibition of iNOS expression in Wistar rat neutrophils assessed as reduction of NO production after 18 hrs by Western blot analysis. It is filed as functional, cell-based. In short, it runs like this:
as §4

In data set [11] the test system is Neutrophil. The data set is described as follows: Antiinflammatory activity in Wistar rat neutrophils assessed as inhibition of LPS-stimulated NO production at 10 to 100 uM after 18 hrs by Griess method. The format is functional, cell-based. In short, it runs like this: as §2
The nature of data set [12]: Induction of necrosis in Wistar rat neutrophils. It is filed as cell-based. The note with it: neutrophil.
Data set [13] concerns Neutrophil. The data set is described as follows: Antiinflammatory activity in Wistar rat neutrophils assessed as inhibition of LPS-stimulated PGE2 production at 1000 uM after 18 hrs by ELISA. It is filed as functional, cell-based. In a few lines: as §2
Data set [14] is described as follows: Induction of apoptosis in Wistar rat neutrophils. It is filed as cell-based. The note with it: neutrophil.
Data set [15] concerns the target Nitric oxide synthase, inducible (Rattus norvegicus) (UniProt Q06518). The data set is described as follows: Inhibition of iNOS in LPS-stimulated Wistar rat neutrophils assessed as decrease in total NOS activity at 100 uM after 18 hrs by enzymatic assay. In a few lines:
as §3

For a further data set, the system named is Rattus norvegicus. In words: Antiinflammatory activity in LPS-induced rat subcutaneous dorsal inflamed tissue assessed as reduction of neutrophil recruitment at 50 mg/kg, ip after 4 hrs post LPS challenge by Giemsa staining. It is filed as functional, organism-based. Also noted: dose 50 mg/kg. In short, it runs like this: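 Rat dorsal air pouch: 10 mL sterile air injected subcutaneously, refilled with 10 mL on day 7. On day 10, 50 mg/kg in 1 mL sterile PBS was given intraperitoneally (per methods) at the same time as LPS (1.5 mg/mL) was injected into the pouch; controls got PBS. Exudate leukocytes were counted 4 h later by Neubauer chamber and dyed smears. Mean ± s.e.m., 3 animals/group.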

Data set [16] is described as follows: Induction of TNFalpha production in Wistar rat neutrophils at 100 uM after 18 hrs by ELISA relative to vehicle-treated control. The format is cell-based. The note with it: neutrophil. In short, it runs like this:
as §1

Data set [17] can be described thus: Inhibition of LPS-stimulated NO production in Wistar rat neutrophils at 10 uM after 18 hrs by Griess method. The note with it: neutrophil.
The test system of data set [18] is Neutrophil. In words: Inhibition of LPS-induced iNOS gene expression in Wistar rat neutrophils assessed as decrease in mRNA level after 18 hrs by real-time PCR analysis. The format is functional, cell-based. In short, it runs like this:
as §4

Data set [19] concerns Neutrophil. In words: Inhibition of LPS-induced cytoplasmic iNOS expression in Wistar rat neutrophils assessed as decrease in protein level after 18 hrs by Western blot analysis. The format is functional, cell-based. In short, it runs like this:
as §4

Active and inactive are the calls of the source. The calls are words filed in the database; no cut-off is given here. A value given as a limit tells only on which side of the number the result lay.

Chain of Nitric oxide synthase, inducible (Rattus norvegicus) (Q06518 whole entry): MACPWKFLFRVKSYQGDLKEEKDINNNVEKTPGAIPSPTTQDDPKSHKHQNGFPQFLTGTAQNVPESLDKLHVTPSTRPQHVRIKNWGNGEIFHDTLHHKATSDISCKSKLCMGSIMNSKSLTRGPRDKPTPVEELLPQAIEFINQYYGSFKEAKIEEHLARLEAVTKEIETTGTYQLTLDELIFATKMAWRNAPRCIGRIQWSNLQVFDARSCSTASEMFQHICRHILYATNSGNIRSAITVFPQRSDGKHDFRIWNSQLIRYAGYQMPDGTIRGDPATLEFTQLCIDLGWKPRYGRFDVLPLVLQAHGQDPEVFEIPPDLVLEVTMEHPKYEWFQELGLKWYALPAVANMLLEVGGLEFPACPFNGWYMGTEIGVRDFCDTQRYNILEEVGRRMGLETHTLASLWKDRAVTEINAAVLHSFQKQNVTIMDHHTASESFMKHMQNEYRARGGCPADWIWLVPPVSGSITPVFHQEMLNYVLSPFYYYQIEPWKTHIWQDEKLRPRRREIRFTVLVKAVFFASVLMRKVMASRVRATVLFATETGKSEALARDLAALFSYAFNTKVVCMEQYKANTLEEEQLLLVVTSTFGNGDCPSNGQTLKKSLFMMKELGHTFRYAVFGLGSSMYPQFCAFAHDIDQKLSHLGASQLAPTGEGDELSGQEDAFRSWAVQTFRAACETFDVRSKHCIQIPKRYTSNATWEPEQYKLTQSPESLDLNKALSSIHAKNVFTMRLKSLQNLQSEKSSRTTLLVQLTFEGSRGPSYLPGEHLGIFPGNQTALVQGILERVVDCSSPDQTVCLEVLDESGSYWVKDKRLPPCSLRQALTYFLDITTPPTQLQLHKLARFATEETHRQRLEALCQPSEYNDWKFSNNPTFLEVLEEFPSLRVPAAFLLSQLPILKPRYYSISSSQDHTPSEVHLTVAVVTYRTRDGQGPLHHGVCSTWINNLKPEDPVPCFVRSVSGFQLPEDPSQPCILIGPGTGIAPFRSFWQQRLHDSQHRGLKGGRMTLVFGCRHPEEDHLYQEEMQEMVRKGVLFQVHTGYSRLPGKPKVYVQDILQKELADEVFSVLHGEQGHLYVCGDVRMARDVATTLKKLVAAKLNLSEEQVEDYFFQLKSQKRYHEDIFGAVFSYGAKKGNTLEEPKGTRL

`CCCCCCCCn1cc(-c2cc3ccccc3oc2=O)nn1`: the results for the Activity result in data set [1], in data set [12] and in data set [14] were “Toxic”, “Non-toxic” and “Non-toxic”, respectively. In addition, the inhibition entry (in the data set with Neutrophil [2]; in data set [5]; in the data set on Neutrophil [9]; with Neutrophil [13]) was “inactive” throughout. The inhibition result (in data set [3]; in the data set with Neutrophil [8]; with Neutrophil [10]; in the data set on Neutrophil [11]; in [15]) was “Active” throughout. Besides, the viability in data set [4] was more than 90%. Further, the outcome in the data set on Neutrophil [6] and in the data set on Neutrophil [7] was inactive.
In the case of `COC(=O)[C@@H](N)CCCNC(=N)N[N+](=O)[O-]`, the inhibition entry in data set [5] was “Active”.
Regarding `N=C(N)NN`, in the data set with Rattus norvegicus, the result was Active.
Consider `CCCCCCCCCCn1cc(-c2cc3ccccc3oc2=O)nn1`, for which the Activity entry in data set [1] is “Toxic”; in [12] it was “Non-toxic”; in data set [14], “Non-toxic”. Further, the inhibition entry (in the data set with Neutrophil [2]; in data set [5]; in the data set on Neutrophil [9]; in the data set on Neutrophil [13]) was “inactive” in each case. The inhibition result (in data set [3]; in the data set on Neutrophil [8]; in the data set on Neutrophil [10]; in the data set with Neutrophil [11]; in [15]) was “Active” in each case. In addition, the viability in data set [4] is more than 90%. In addition, the outcome in the data set with Neutrophil [6] and with Neutrophil [7] was inactive.
For the compound `CCCCCCn1cc(-c2cc3ccccc3oc2=O)nn1`, the inhibition entry in the data set on Neutrophil [2], with Neutrophil [9] and in the data set on Neutrophil [13] was “inactive” in each case. The inhibition entry (in data set [3]; in data set [5]; with Neutrophil [8]; in the data set on Neutrophil [10]; in data set [15]) was “Active” throughout. The viability in data set [4] was more than 90%. Also, the result in the data set on Neutrophil [6] and in the data set with Neutrophil [7] was inactive. Besides, the Activity result is “Toxic” in [16], “Toxic” in data set [17], “Non-toxic” in [12] and “Non-toxic” in data set [14].
In the case of `O=c1oc2ccccc2cc1-c1cn(-c2ccccc2)nn1`, the inhibition entry (with Neutrophil [2]; in data set [5]; in the data set on Neutrophil [9]; with Neutrophil [13]) was “inactive” throughout. For the same compound, the inhibition entry (in data set [3]; in the data set on Neutrophil [18]; with Neutrophil [8]; in the data set with Neutrophil [10]; in the data set with Neutrophil [11]; with Neutrophil [19]) was “Active” in each case. Also, the inhibition entry in data set [15] is “Active”. Moreover, in [4], the viability is more than 90%. Also, the result in the data set on Rattus norvegicus was Active. For the same compound, the outcome in the data set with Neutrophil [6] and with Neutrophil [7] was inactive. Moreover, the Activity result in data set [12] and in [14] was “Non-toxic” each time.

The values above are taken from ChEMBL document CHEMBL2151034, “Synthesis, biological evaluation and molecular docking studies of 3-(triazolyl)-coumarin derivatives: effect on inducible nitric oxide synthase” (Eur J Med Chem, 2012).
